Reference: ChEMBL document CHEMBL3616442, “Unconventional Knoevenagel-type indoles: Synthesis and cell-based studies for the identification of pro-apoptotic agents” (Eur J Med Chem, 2015)

Legend:
[1] = system: IGROV-1; experiment: Growth inhibition of human IGROV1 cells after 48 hrs by sulforhodamine B assay; type: functional; conditions: IGROV-1, 48 h
Procedure, shortened: (§1)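 NCI 60-cell-line screen. Compounds tested at five 10-fold dilutions from 10^-4 to 10^-8 M. Cells exposed for the last 48 h of a 72 h incubation, growth estimated by sulforhodamine B protein assay. GI50 is the concentration giving 50% growth inhibition. Values beyond the tested range are expressed as greater or lesser than the extreme concentration.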

[2] = system: SK-OV-3; experiment: Growth inhibition of human SKOV3 cells after 48 hrs by sulforhodamine B assay; type: functional; conditions: SK-OV-3, 48 h
[3] = system: CAKI-1; experiment: Growth inhibition of human CAKI-1 cells after 48 hrs by sulforhodamine B assay; type: functional; conditions: CAKI-1, 48 h; procedure, shortened: as §1
[4] = system: A549; experiment: Growth inhibition of human A549 cells after 48 hrs by sulforhodamine B assay; type: functional; conditions: A549, 48 h; procedure, shortened: as §1
[5] = Growth inhibition of human RXF393 cells after 48 hrs by sulforhodamine B assay; type: functional; conditions: RXF 393, 48 h
[6] = system: UACC-257; experiment: Growth inhibition of human UACC257 cells after 48 hrs by sulforhodamine B assay; type: functional; conditions: UACC-257, 48 h
[7] = Growth inhibition of human HCC2998 cells after 48 hrs by sulforhodamine B assay; type: functional; conditions: HCC 2998, 48 h; procedure, shortened: as §1
[8] = Growth inhibition of human SF539 cells after 48 hrs by sulforhodamine B assay; type: functional; conditions: SF-539, 48 h
[9] = system: DU-145; experiment: Growth inhibition of human DU145 cells after 48 hrs by sulforhodamine B assay; type: functional; conditions: DU-145, 48 h; procedure, shortened: as §1
[10] = system: SF-268; experiment: Growth inhibition of human SF268 cells after 48 hrs by sulforhodamine B assay; type: functional; conditions: SF-268, 48 h
[11] = system: NCI-H322M; experiment: Growth inhibition of human NCI-H322M cells after 48 hrs by sulforhodamine B assay; type: functional; procedure, shortened: as §1
[12] = Growth inhibition of human NCI-ADR-RES cells after 48 hrs by sulforhodamine B assay; type: functional; procedure, shortened: as §1
[13] = system: TK-10; experiment: Growth inhibition of human TK10 cells after 48 hrs by sulforhodamine B assay; type: functional; conditions: TK-10, 48 h
[14] = system: HOP-62; experiment: Growth inhibition of human HOP62 cells after 48 hrs by sulforhodamine B assay; type: functional; conditions: HOP-62, 48 h; procedure, shortened: as §1
[15] = Growth inhibition of human SF295 cells after 48 hrs by sulforhodamine B assay; type: functional; conditions: SF-295, 48 h
[16] = system: A498; experiment: Growth inhibition of human A498 cells after 48 hrs by sulforhodamine B assay; type: functional; conditions: A498, 48 h; procedure, shortened: as §1
[17] = Growth inhibition of human EKVX cells after 48 hrs by sulforhodamine B assay; type: functional; procedure, shortened: as §1
[18] = system: HCT-116; experiment: Growth inhibition of human HCT116 cells after 48 hrs by sulforhodamine B assay; type: functional; conditions: HCT-116, 48 h; procedure, shortened: as §1
[19] = system: SK-MEL-28; experiment: Growth inhibition of human SK-MEL-28 cells after 48 hrs by sulforhodamine B assay; type: functional; conditions: SK-MEL-28, 48 h
[20] = system: SK-MEL-2; experiment: Growth inhibition of human SK-MEL-2 cells after 48 hrs by sulforhodamine B assay; type: functional; conditions: SK-MEL-2, 48 h
[21] = system: U-251; experiment: Growth inhibition of human U251 cells after 48 hrs by sulforhodamine B assay; type: functional; conditions: U-251, 48 h
[22] = system: OVCAR-4; experiment: Growth inhibition of human OVCAR4 cells after 48 hrs by sulforhodamine B assay; type: functional; conditions: OVCAR-4, 48 h; procedure, shortened: as §1
[23] = Growth inhibition of human COLO205 cells after 48 hrs by sulforhodamine B assay; type: functional; conditions: COLO 205, 48 h; procedure, shortened: as §1
[24] = system: Malme-3M; experiment: Growth inhibition of human MALME-3M cells after 48 hrs by sulforhodamine B assay; type: functional; procedure, shortened: as §1
[25] = Growth inhibition of human Hs 578T cells after 48 hrs by sulforhodamine B assay; type: functional; procedure, shortened: as §1
[26] = system: OVCAR-8; experiment: Growth inhibition of human OVCAR8 cells after 48 hrs by sulforhodamine B assay; type: functional; conditions: OVCAR-8, 48 h
[27] = system: SN12C; experiment: Growth inhibition of human SN12C cells after 48 hrs by sulforhodamine B assay; type: functional
[28] = system: MDA-MB-231; experiment: Growth inhibition of human MDA-MB-231 cells after 48 hrs by sulforhodamine B assay; type: functional; conditions: MDA-MB-231, 48 h; procedure, shortened: as §1
[29] = system: PC-3; experiment: Growth inhibition of human PC3 cells after 48 hrs by sulforhodamine B assay; type: functional; conditions: PC-3, 48 h
[30] = system: 786-0; experiment: Growth inhibition of human 786-0 cells after 48 hrs by sulforhodamine B assay; type: functional; conditions: 786-0, 48 h; procedure, shortened: as §1
[31] = system: UACC-62; experiment: Growth inhibition of human UACC62 cells after 48 hrs by sulforhodamine B assay; type: functional; conditions: UACC-62, 48 h
[32] = system: M14; experiment: Growth inhibition of human M14 cells after 48 hrs by sulforhodamine B assay; type: functional; conditions: M14, 48 h; procedure, shortened: as §1
[33] = system: SW-620; experiment: Growth inhibition of human SW620 cells after 48 hrs by sulforhodamine B assay; type: functional; conditions: SW-620, 48 h
[34] = system: MCF7; experiment: Growth inhibition of human MCF7 cells after 48 hrs by sulforhodamine B assay; type: functional; conditions: MCF7, 48 h; procedure, shortened: as §1
[35] = system: MT4; experiment: Antiproliferative activity against human MT4 cells after 96 hrs by MTT assay; type: functional, cell-based; conditions: MT4, 96 h
Procedure, shortened: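 Exponentially growing MT-4 cells (CD4+ human T-cells carrying integrated HTLV-1 genome), seeded at 1×10^5 cells/mL in RPMI-1640 with 10% FCS and antibiotics. Serial dilutions of compound (DMSO stock 100 mM, diluted in medium), 37 °C, 5% CO₂, 96 h. Viability read by MTT. 50% inhibition versus untreated controls by linear regression. Mean ± SD of three independent determinations.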

[36] = Growth inhibition of human HOP92 cells after 48 hrs by sulforhodamine B assay; type: functional; conditions: HOP-92, 48 h; procedure, shortened: as §1
[37] = system: NCI-H522; experiment: Growth inhibition of human NCI-H522 cells after 48 hrs by sulforhodamine B assay; type: functional; conditions: NCI-H522, 48 h; procedure, shortened: as §1
[38] = system: MDA-MB-435; experiment: Growth inhibition of human MDA-MB-435 cells after 48 hrs by sulforhodamine B assay; type: functional; conditions: MDA-MB-435, 48 h; procedure, shortened: as §1
[39] = Growth inhibition of human BT549 cells after 48 hrs by sulforhodamine B assay; type: functional; conditions: BT-549, 48 h; procedure, shortened: as §1
[40] = system: ACHN; experiment: Growth inhibition of human ACHN cells after 48 hrs by sulforhodamine B assay; type: functional; procedure, shortened: as §1
[41] = system: T47D; experiment: Growth inhibition of human T47D cells after 48 hrs by sulforhodamine B assay; type: functional
[42] = system: NCI-H226; experiment: Growth inhibition of human NCI-H226 cells after 48 hrs by sulforhodamine B assay; type: functional; conditions: NCI-H226, 48 h; procedure, shortened: as §1
[43] = system: HT-29; experiment: Growth inhibition of human HT-29 cells after 48 hrs by sulforhodamine B assay; type: functional; conditions: HT-29, 48 h; procedure, shortened: as §1
[44] = system: OVCAR-3; experiment: Growth inhibition of human OVCAR3 cells after 48 hrs by sulforhodamine B assay; type: functional; conditions: OVCAR-3, 48 h; procedure, shortened: as §1
[45] = system: MDA-MB-468; experiment: Growth inhibition of human MDA-MB-468 cells after 48 hrs by sulforhodamine B assay; type: functional; conditions: MDA-MB-468, 48 h; procedure, shortened: as §1
[46] = system: HCT-15; experiment: Growth inhibition of human HCT15 cells after 48 hrs by sulforhodamine B assay; type: functional; conditions: HCT-15, 48 h; procedure, shortened: as §1
[47] = system: KM12; experiment: Growth inhibition of human KM12 cells after 48 hrs by sulforhodamine B assay; type: functional; conditions: KM12, 48 h; procedure, shortened: as §1
[48] = system: SNB-75; experiment: Growth inhibition of human SNB75 cells after 48 hrs by sulforhodamine B assay; type: functional; conditions: SNB-75, 48 h
[49] = Growth inhibition of human RPMI8226 cells after 48 hrs by sulforhodamine B assay; type: functional; conditions: RPMI-8226, 48 h
[50] = system: NCI-H460; experiment: Growth inhibition of human NCI-H460 cells after 48 hrs by sulforhodamine B assay; type: functional; conditions: NCI-H460, 48 h; procedure, shortened: as §1
[51] = system: NCI-H23; experiment: Growth inhibition of human NCI-H23 cells after 48 hrs by sulforhodamine B assay; type: functional; conditions: NCI-H23, 48 h; procedure, shortened: as §1
[52] = system: CCRF-CEM; experiment: Growth inhibition of human CCRF-CEM cells after 48 hrs by sulforhodamine B assay; type: functional; procedure, shortened: as §1
[53] = Growth inhibition of human LOXIMVI cells after 48 hrs by sulforhodamine B assay; type: functional; conditions: LOX IMVI; procedure, shortened: as §1
[54] = system: SNB-19; experiment: Growth inhibition of human SNB19 cells after 48 hrs by sulforhodamine B assay; type: functional; conditions: SNB-19, 48 h
[55] = system: UO-31; experiment: Growth inhibition of human UO31 cells after 48 hrs by sulforhodamine B assay; type: functional; conditions: UO-31, 48 h

Q: What does the source list for `N#C/C(=C\c1c(-c2ccccc2)[nH]c2ccccc12)C(=O)c1ccccc1`?
A: GI50 [1]: 2.5 µM; GI50 [2]: 15.2 µM; GI50 [3]: 2.5 µM; GI50 [4]: 7.6 µM; GI50 [5]: 9.6 µM; GI50 [6]: 10.9 µM; GI50 [7]: 14.5 µM; GI50 [8]: 6 µM; GI50 [9]: 5.2 µM; GI50 [10]: 5.7 µM; GI50 [11]: 3.8 µM; GI50 [12]: 3.1 µM; GI50 [13]: 11.1 µM; GI50 [14]: 16.3 µM; GI50 [15]: 3 µM; GI50 [16]: 15.3 µM; GI50 [17]: 10 µM; GI50 [18]: 5.3 µM; GI50 [19]: 12 µM; GI50 [20]: 35.2 µM; GI50 [21]: 4.7 µM; GI50 [22]: 65.3 µM; GI50 [23]: 5 µM; GI50 [24]: 12.3 µM; GI50 [25]: 6.3 µM; GI50 [26]: 2.2 µM; GI50 [27]: 5.7 µM; GI50 [28]: 13.2 µM; GI50 [29]: 3.5 µM; GI50 [30]: 16.5 µM; GI50 [31]: 3.6 µM; GI50 [32]: 4.8 µM; GI50 [33]: 3 µM; GI50 [34]: 4 µM; EC50 [35]: 0.5 µM; GI50 [36]: 4.5 µM; GI50 [37]: 4 µM; GI50 [38]: 0.37 µM; GI50 [39]: 3 µM; GI50 [40]: 7.2 µM; GI50 [41]: 5.3 µM; GI50 [42]: 6.8 µM; GI50 [43]: 3.4 µM; GI50 [44]: 2.4 µM; GI50 [45]: 5.6 µM; GI50 [46]: 3.5 µM; GI50 [47]: 2 µM; GI50 [48]: 3.2 µM; GI50 [49]: 2.4 µM; GI50 [50]: 4.5 µM; GI50 [51]: 16 µM; GI50 [52]: 7.3 µM; GI50 [53]: 7.4 µM; GI50 [54]: 16.8 µM; GI50 [55]: 30.5 µM
